Reference: ChEMBL document CHEMBL3227992, “Glycerides as prodrugs. 1. Synthesis and antiinflammatory activity of 1,3-bis(alkanoyl)-2-(O-acetylsalicyloyl)glycerides (aspirin triglycerides)” (J Med Chem, 1979)
Blank lines part the entries; values can stand above or below the compound they belong to. The source made the active and inactive calls. No cut-off for these calls is given here.

Columns and labels:
[1] = system: Rattus norvegicus; assay: Antiinflammatory activity in Sprague-Dawley rat assessed as inhibition of carrageenin-induced hind paw swelling at 273 umol/kg, po administered 2 hrs prior to carrageenin challenge measured after 3 hrs by volumetric transducer analysis relative to aspirin; assay type: functional
Outline: (§1)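 Male Sprague-Dawley rats (170-200 g) were fasted overnight with water ad libitum. Compounds were suspended in 0.5% (w/v) methylcellulose with a drop of Tween 80 and given orally 2 h before a subplantar injection of 0.1 mL of 1.5% carrageenin. Paw volume was read before and 3 h after injection by immersion in a mercury vessel linked to a volumetric transducer and polygraph.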

[2] = system: Rattus norvegicus; assay: Antiinflammatory activity in Sprague-Dawley rat assessed as inhibition of carrageenin-induced hind paw swelling at 444 umol/kg, po administered 2 hrs prior to carrageenin challenge measured after 3 hrs by volumetric transducer analysis relative to aspirin; assay type: functional; outline: as §1
[3] = system: Rattus norvegicus; assay: Ulcerogenicity in Sprague-Dawley rat assessed as gastric lesions at 444 umol/kg, po; assay type: toxicity, organism-based, Stomach; settings: in vivo
Outline: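 Rats were fasted overnight and dosed orally with compound in 0.5% methylcellulose plus Tween 80. Stomachs were examined for gastric lesions by the Brodie and Hansen method. Lesion incidence counted animals with a lesion of 1 mm or longer, expressed relative to plain aspirin.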

[4] = system: Plasma; assay: Prodrug conversion in rat plasma assessed as salicylate level at 594 umol/kg, po measured after 15 mins; assay type: ADME, organism-based; settings: in vivo, 0.25 h
Outline: (§2)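 Rats were dosed orally, with the glyceride given as an emulsion. Plasma salicylate was followed from 15 min to 24 h after dosing and reported as mean levels. Absorption was estimated by comparing mean areas under the plasma salicylate curves with those after aspirin.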

[5] = system: Plasma; assay: Prodrug conversion in rat plasma assessed as salicylate level at 594 umol/kg, po measured after 24 hrs; assay type: ADME, organism-based; settings: in vivo; outline: as §2
[6] = system: Plasma; assay: Prodrug conversion in rat plasma assessed as salicylate level at 1192 umol/kg, po administered as emulsified solution measured after 1 to 6 hrs; assay type: ADME, organism-based; settings: in vivo; outline: as §2
[7] = system: Plasma; assay: Prodrug conversion in rat plasma assessed as salicylate level at 1192 umol/kg, po administered as emulsified solution measured after 24 hrs; assay type: ADME, organism-based; settings: in vivo; outline: as §2
[8] = system: Rattus norvegicus; assay: Antipyretic activity against yeast-induced fever in rat assessed as delay in onset of activity at 1068 umol/kg, po relative to aspirin; assay type: functional, organism-based
[9] = system: Rattus norvegicus; assay: Antipyretic activity against yeast-induced fever in rat assessed as prolonged duration of action at 1068 umol/kg, po relative to aspirin; assay type: functional, organism-based
[10] = Drug absorption in rat at 1192 umol/kg, po administered as emulsified solution; assay type: ADME, organism-based; settings: in vivo, read-out: Drug absorption; outline: as §2
[11] = system: Rattus norvegicus; assay: Antiinflammatory activity in Sprague-Dawley rat assessed as inhibition of carrageenin-induced hind paw swelling at 323 umol/kg, po administered 2 hrs prior to carrageenin challenge measured after 3 hrs by volumetric transducer analysis relative to aspirin; assay type: functional; outline: as §1
[12] = system: Rattus norvegicus; assay: Antiinflammatory activity in Sprague-Dawley rat assessed as inhibition of carrageenin-induced hind paw swelling at 394 umol/kg, po administered 2 hrs prior to carrageenin challenge measured after 3 hrs by volumetric transducer analysis relative to aspirin; assay type: functional; outline: as §1

Structure (SMILES): CCCCCCCCCCCCCCCC(=O)OCC(COC(=O)CCCCCCCCCCCCCCC)OC(=O)c1ccccc1OC(C)=O
inhibition in vivo at 273 µmol/kg [1]: 12%

Structure (SMILES): CCCC(=O)OCC(COC(=O)CCC)OC(=O)c1ccccc1OC(C)=O
inhibition in vivo at 444 µmol/kg [2]: 92%
Activity [3]: Non-toxic

Drug metabolism [4]: 196 µg/mL
Drug metabolism [5]: 24 µg/mL
Structure (SMILES): CC(=O)Oc1ccccc1C(=O)O [ASPIRIN]
Activity [3]: Toxic

Drug metabolism [6]: 219 µg/mL
Drug metabolism [7]: 61 µg/mL
Fa [10]: 100%
Structure (SMILES): CCCCCCCCCC(=O)OCC(COC(=O)CCCCCCCCC)OC(=O)c1ccccc1OC(C)=O
inhibition in vivo at 444 µmol/kg [2]: 80%
Activity [3]: Non-toxic
Activity [8]: Active
Activity [9]: Active

Structure (SMILES): CCCCCCCCCCCC(=O)OCC(COC(=O)CCCCCCCCCCC)OC(=O)c1ccccc1OC(C)=O
inhibition in vivo at 323 µmol/kg [11]: 44%

Structure (SMILES): CC(=O)OCC(COC(C)=O)OC(=O)c1ccccc1OC(C)=O
inhibition in vivo at 444 µmol/kg [2]: 48%
Activity [3]: Toxic

Structure (SMILES): CCCCCCCC(=O)OCC(COC(=O)CCCCCCC)OC(=O)c1ccccc1OC(C)=O
inhibition in vivo at 394 µmol/kg [12]: 60%
